{"data": "Experimental data from different studies", "target": "Ephrin type-A receptor 7 (EPHA7, Homo sapiens, UniProt Q15375)", "note": "Lines come from different studies, so protocols differ."}
{"SMILES": "C[C@@H](c1cccc(C#N)c1)n1cc(Cl)cc(C(N)=O)c1=N", "observed": "cell-free assay", "method": "competition with immobilised ligand", "tested at": "1 µM", "quantity": "remaining binding", "result": "100%"}
{"SMILES": "O=C1Nc2ccc(Cl)cc2C1=Cc1cc(Cl)c(O)c(Cl)c1", "observed": "cell-free assay", "tested at": "0.5 µM", "quantity": "remaining signal", "result": "97.5%"}
{"SMILES": "Cc1ccc(C(=O)NCc2ccsc2)cc1C#Cc1cn(C(C)C)c2ncnc(N)c12", "observed": "enzyme activity", "action": "inhibitor", "tested at": "1 µM", "quantity": "activity vs control", "result": "21%"}
{"SMILES": "CO[C@@H](C)c1c(Nc2ccc([C@H](N(C)C(=O)C3CCS(=O)(=O)CC3)C(F)(F)F)cc2)cnc2cc(Cl)nn12", "observed": "cell-free assay", "method": "competition with immobilised ligand", "tested at": "1 µM", "quantity": "remaining binding", "result": "84%"}
{"SMILES": "CC(C)(C)c1nc(-c2cccc(NS(=O)(=O)c3c(F)cccc3F)c2F)c(-c2ccnc(N)n2)s1", "observed": "enzyme activity", "action": "inhibitor", "method": "radiometric", "tested at": "1 µM", "quantity": "remaining activity", "result": "102%"}
{"SMILES": "COc1ccc2c(c1)O[C@@H](c1ccc(OC)c(OC)c1)C[C@H]2NC(=O)C1(c2ccc3c(c2)OC(F)(F)O3)CC1", "observed": "cell-free assay", "method": "competition with immobilised ligand", "tested at": "1 µM", "quantity": "remaining binding", "result": "86%"}
{"SMILES": "COc1cccc2c(NCc3ccccc3)nc(-n3c(N)nc4ccccc43)nc12", "observed": "target engagement in cells", "action": "inhibitor", "method": "chemoproteomics", "tested at": "20 mM", "quantity": "inhibition", "result": "2.9%"}
{"SMILES": "O=C(NS(=O)(=O)c1ccc(NCC2CCOCC2)c([N+](=O)[O-])c1)c1ccc(N2CCN(Cc3ccc(C(F)(F)F)cc3-c3ccc(Cl)cc3)CC2)cc1Oc1cnc2[nH]ccc2c1", "observed": "cell-free assay", "method": "competition with immobilised ligand", "tested at": "1 µM", "quantity": "remaining binding", "result": "88%"}
{"SMILES": "Cc1sc(C(=O)NC2COC2)cc1-n1cc(NC(=O)Nc2c(F)cccc2Cl)cn1", "observed": "enzyme activity", "action": "inhibitor", "tested at": "10 µM", "quantity": "remaining activity", "result": "98.6%"}
{"SMILES": "CNC(=O)c1cc(Oc2ccc(NC(=O)Nc3ccc(Cl)c(C(F)(F)F)c3)cc2)ccn1", "observed": "enzyme activity", "action": "inhibitor", "tested at": "0.3 µM", "quantity": "inhibition", "result": "30%"}
{"SMILES": "Cc1ccc(NC(=O)c2ccc(C)c(C(F)(F)F)c2)cc1C#Cc1nn(C2CCC(O)CC2)c2ncnc(N)c12 (centres unmarked)", "observed": "cell-free assay", "tested at": "10 µM", "quantity": "remaining signal", "result": "0%"}
{"SMILES": "Cc1ccc(Nc2nccc(N(C)c3ccc4c(C)n(C)nc4c3)n2)cc1S(N)(=O)=O", "observed": "enzyme activity", "action": "inhibitor", "tested at": "10 µM", "quantity": "inhibition", "result": "34%"}
{"SMILES": "COc1cc(Cl)c(C(=O)N[C@@H](CN[C@H]2CC[C@@H](N)CC2)Cc2ccc(C#N)cc2)cc1-c1ccc(CN[C@H](C)c2ccc(C)cc2)o1", "observed": "enzyme activity", "action": "inhibitor", "tested at": "1 µM", "quantity": "remaining activity", "result": "105%"}
{"SMILES": "CNC(=O)c1cc2c(Oc3ccc(NC(=O)C4(C(=O)Nc5ccc(F)cc5)CC4)cc3)ccnc2cc1OC", "observed": "enzyme activity", "action": "inhibitor", "method": "radiometric", "tested at": "1 µM", "quantity": "inhibition", "result": "96%"}
{"SMILES": "CCN(CC)CCNC(=O)c1c(C)[nH]c(/C=C2\\C(=O)Nc3ccc(F)cc32)c1C", "observed": "enzyme activity", "action": "inhibitor", "tested at": "0.3 µM", "quantity": "inhibition", "result": "3%"}
{"SMILES": "Cc1ccc(C(=O)Nc2ccc(CN3CCN(C)CC3)c(C(F)(F)F)c2)cc1C#Cc1cnc2cccnn12", "observed": "cell-free assay", "tested at": "23.5 nM", "quantity": "remaining signal", "result": "81%"}
{"SMILES": "Cc1c(C(=O)O)cc(-c2ccc(C3CCNCC3)cc2)c2ccc(-c3ccc(C(F)(F)F)cc3)cc12", "observed": "cell-free assay", "method": "competition with immobilised ligand", "tested at": "1 µM", "quantity": "remaining binding", "result": "100%"}
{"SMILES": "CCCS(=O)(=O)Nc1ccc(F)c(C(=O)c2c[nH]c3ncc(-c4ccc(Cl)cc4)cc23)c1F", "observed": "enzyme activity", "action": "inhibitor", "tested at": "1 µM", "quantity": "inhibition", "result": "< 10%"}
{"SMILES": "CC(=O)C1=C(C)N(c2cccc(C(F)(F)F)c2)C(=O)N[C@@H]1c1ccc(C#N)nc1", "observed": "cell-free assay", "method": "competition with immobilised ligand", "tested at": "1 µM", "quantity": "remaining binding", "result": "100%"}
{"SMILES": "CCCOc1ccc(OC)c(F)c1C(=O)c1ccc(C(=O)N[C@@H]2CNC[C@H]2NC(=O)c2ccc3[nH]ncc3c2)cc1", "observed": "enzyme activity", "action": "inhibitor", "tested at": "10 µM", "quantity": "remaining activity", "result": "29%"}
